{
  "source": "PubChem BioAssay AID449763",
  "about": "(Sanford-Burnham Center for Chemical Genomics, 2010)",
  "note": "Among all 330,000 compounds or so, about 1,100 (0.33%) were called active. For the sample, actives were picked, then their nearest neighbours and some compounds at random. Unmarked numbers belong to inactive results.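 The calls were made as follows: active = at 10 µM dose, activation of 40% or more, normalized to positive control; inactive = the rest.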",
  "data": [
    {"assay": "activators of apoptotic CHOP UPR arm, primary screen, cell-based, CHO-CHOP luciferase reporter, luminescence, uHTS (AID 449763);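 also: 100% = tunicamycin at 10 µg/mL and 0% = DMSO alone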", "settings": "at 10 µM, stronger effect = higher value, percent of tunicamycin response over DMSO baseline", "summary_of_the_method": "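assay system = CHO CHOP reporter cells | amount = 500 CHO-CHOP cells per well | buffer or medium = F12 with 10% FBS | incubation = 16-18 h cell attachment, then 6 h compound exposure, 37 °C | detection = luminescence read with Steady-Glo | read-out = percent activation relative to tunicamycin control | controls = tunicamycin high control, DMSO low control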", "values": [
      {"smiles": "O=C1NC(=O)N(CCc2ccc(F)cc2)C(=O)/C1=C/C=C/c1ccccc1", "activation": "75.4% (active)"},
      {"smiles": "O=C1NC(=O)N(Cc2ccco2)C(=O)/C1=C\\c1ccc(-c2ccc(F)cc2)o1", "activation": "0.772%"},
      {"smiles": "O=C(O)COc1ccccc1/C=C1\\C(=O)NC(=O)N(CCC2=CCCCC2)C1=O", "activation": "-0.189%"},
      {"smiles": "COc1cccc(-c2nc3ccc(N4CCN(C)CC4)cc3[nH]2)c1", "activation": "-6.37%"},
      {"smiles": "Cc1cc(N2C(=O)C3CCCN3C2c2ccc(Cl)c(Cl)c2)no1", "note": "(stereo not given)", "activation": "-0.781%"}
    ]}
  ]
}
